HCV core dimer: blocks dimerization of HCV core protein | inhibition, % at 5 µM | actives 0.33% (n = 300,000) | TR-FRET GST/Flag-core106 dimerization, 1536-well;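 active = inhibition above the mean of all tested compounds plus 3 SD, set per screening campaign, cut at about 45% in these data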
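Assay system: tagged HCV core106 pair (GST and Flag); medium: KF-containing HEPES buffer, pH 7.45, DTT, CHAPS, BSA; also added: Eu donor and XL665 acceptor anti-tag antibodies; dosing: 5 µM single dose; timing: compound-protein-antibody incubation 4 h at 22.5 °C; signal: TR-FRET 671 and 617 nm emission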
PHOSPHO1 block: blocks human PHOSPHO1 phosphatase activity; recombinant PHOSPHO1, absorbance phosphatase assay; actives 1.1% (n = 290,000); AID 1565; inhibition, % at 13.3 µM; Q8TCT1; in the data active = inhibition above about 60%
Target sequence (Q8TCT1 whole entry, looked up): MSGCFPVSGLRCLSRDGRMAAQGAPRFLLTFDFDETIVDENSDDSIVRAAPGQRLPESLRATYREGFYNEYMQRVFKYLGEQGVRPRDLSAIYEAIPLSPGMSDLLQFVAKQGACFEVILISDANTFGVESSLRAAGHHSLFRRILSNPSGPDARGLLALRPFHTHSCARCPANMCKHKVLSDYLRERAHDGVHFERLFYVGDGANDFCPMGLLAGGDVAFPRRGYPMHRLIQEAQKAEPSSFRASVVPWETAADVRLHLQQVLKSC
ALR inh: inhibitors of human sulfhydryl oxidase ALR; inhibition, % (no concentration beside the values); actives 3.8% (n = 290,000); AID 485317; P55789; purified ALR, DTT oxidation, H2O2 HRP-luminol luminescence;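 active = mean replicate inhibition above about 79%, with every replicate also reaching it, limit read from the data; inconclusive = only one of the two criteria met; inactive = mean below limit and not every replicate reaching it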
Target sequence (P55789 whole entry, looked up): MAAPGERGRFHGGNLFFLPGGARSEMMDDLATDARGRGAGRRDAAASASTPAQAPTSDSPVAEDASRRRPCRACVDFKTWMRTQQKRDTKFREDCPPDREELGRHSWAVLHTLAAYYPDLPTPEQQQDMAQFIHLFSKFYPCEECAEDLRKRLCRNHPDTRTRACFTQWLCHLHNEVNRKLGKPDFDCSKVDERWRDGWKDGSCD
HSF1 inhib: HSF1 inhibition; NIH3T3-HGL HSE-luciferase, MG132-induced, luminescence 8 h; hits give low values; activity change, negative = inhibition, % at 7.5 µM (by protocol); actives 0.77% (n = 300,000); AID 2098;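 active = more than half of replicate wells show activity change below -50%, luminescence cut by over half; inconclusive = some wells, but at most half, below -50%; inactive = no replicate well below -50%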;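 also: luciferase reports HSF-1 transcriptional activity via heat shock element; 0% = median of DMSO wells and -100% = zero luminescence signal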
HSF1 activator: increases HSF-1 driven luciferase reporter signal | NIH3T3-HGL HSF-1 luciferase reporter, MG132, 8 h; 100% = twice DMSO control signal | activation, % at 9 µM | actives 1.7% (n = 300,000) | AID 504408;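 active = mean replicate activation of at least 50% with a set share of replicates each reaching 50%; inconclusive = only one of those two conditions met; inactive = mean below 50% and too few replicates reaching it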;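 also: 0% = median of the neutral control wells and 100% = twice that signal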
AI-2 QS modul: modulates the Vibrio harveyi AI-2 quorum sensing system. actives 0.4% (n = 300,000). Vibrio harveyi JMH597 AI-2 luminescence/OD600 ratio, 9 h; hits give low values; strain lacks LuxN and CqsS sensors; 0 = neutral-control median. activity change, % at 7.5 µM; in the data active = activity change below about -75%, passing the limit was not always enough; inconclusive = no clear call, values can overlap the other calls;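 also: luminescence divided by OD600 gain over 9 h not by final OD600 alone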
An asterisk follows results filed as active; u = inconclusive; x = not tested or not shown. In the library only some 6.8% were active in any assay of this set; here they are far more common.

SMILES	HCV core dimer	PHOSPHO1 block	ALR inh	HSF1 inhib	HSF1 activator	AI-2 QS modul
CC(=O)c1ccc(NC(=O)c2ccc([N+](=O)[O-])o2)cc1	x	29.0	-32.8	93.7	90.8*	-91.4*
Nc1c(C(=O)c2ccc(Cl)cc2)sc2nc3c(cc12)CCC3	-13.2	1.8	-3.0	27.0	51.5*	17.8
CN(C)c1ccc(/C=C(/NC(=O)c2ccccc2)C(=O)NCCCn2ccnc2)cc1	-21.3	-3.7	98.9*	-1.2	1.9	24.2
COC(=O)c1sccc1NC(=O)Nc1ccccc1F	-2.2	62.8*	11.6	22.3	58.3*	3.1
O=C(c1ccc(Br)cc1)N1CCN(c2ncccn2)CC1	1.3	x	-4.0	2.2	0.9	16.8
O=C(N/C(=C/c1ccc(Cl)cc1)C(=O)N1CCOCC1)c1ccccc1	2.9	28.7	-2.9	-1.7	-0.1	7.8
CC(NC(=O)COc1ncnc2cc([N+](=O)[O-])ccc12)c1ccccc1 (stereo not drawn)	-3.9	-4.5	-40.0	0.8	-1.1	15.1
COc1ccccc1N(Cc1ccccc1)S(=O)(=O)c1cc(C(=O)O)ccc1Cl	-2.5	2.5	92.1*	0.3	-4.9	-2.4
C#CCOc1nc(OCC#C)nc(OCC#C)n1	16.2	3.6	2.2	-5.3	-16.6	2.9
COc1cccc(CN2CCN(C(=O)C3CCC(=O)N(C4CCCC4)C3)CC2)c1 (stereo not drawn)	-14.8	22.6	-13.0	-0.8	-24.8	-13.7
CCOc1ccccc1C1N=C(c2ccc(OC)cc2)CC(c2ccccc2O)N1 (stereo not drawn)	-0.9	-3.7	96.2*	94.3	129.6*	-1.3
O=c1[nH]cc(F)c(=O)[nH]1	-12.0	10.9	-1.9	13.9	1.3	-87.6*
Cc1ccccc1OCC(=O)OCC(=O)Nc1ccc2c(c1)OCO2	x	x	-4.3	x	x	x
COc1ccc(OC)c(S(=O)(=O)NCc2ccccn2)c1	-1.3	14.1	-5.5	-4.1	15.8	9.2
CC1(C)CC(=O)C=C(c2cccc3c2sc2ccccc23)C1	x	x	-7.0	x	x	x
CC(=O)Nc1ccc(OCC(O)CN2CCN(c3ccc(F)cc3)CC2)cc1 (stereo not drawn)	-9.3	14.9	98.0*	-12.6	2.0	-1.3
O=C(Nc1nnc(-c2ccco2)s1)C1CCCCC1	2.2	75.4*	42.4	21.1	28.8	20.4
Cc1ccc(CSc2nc3ccncc3[nH]2)cc1	0.2	8.6	16.2	-11.3	-24.3	-76.9*
COc1cc(C2N(c3ccccc3)CCN2c2ccccc2)ccc1OC(C)=O	11.2	5.2	94.2*	-11.5	-28.1	11.8
CCOC(=O)c1ccc(NC2=CC(=O)C(=O)c3ccccc32)cc1	24.6	33.8	-18.2	-4.7	-7.1	21.5
COc1ccc(/C=N/Nc2ccccc2)cc1Cn1nc(C)c([N+](=O)[O-])c1C	38.3	25.7	x	2.1	-3.3	17.5
Nc1nn(-c2ccccc2)c(N)c1N=Nc1ccccc1	-18.8	7.3	20.0	-26.5	-33.5	-57.0
O=C(NNC(=S)Nc1ccccc1)c1ccc(O)cc1	-4.8	-148.3	99.0*	33.2	57.3*	3.0
Cc1ccc(CNc2ccc3c(c2)OCO3)cc1	2.9	-21.8	-15.4	14.8	4.0	4.0
Cc1ccc(C(=O)Nc2nnc(C3CCCCC3)s2)o1	-4.6	-15.3	48.9	36.7	68.5*	34.6
SMILES	HCV core dimer	PHOSPHO1 block	ALR inh	HSF1 inhib	HSF1 activator	AI-2 QS modul
Cn1c(NC2CCCCC2)c(N=O)c(=O)n(C)c1=O	-3.3	-7.5	-6.7	-1.5	-14.3	6.9
COc1ccc2nc(-c3cccc(N)c3)[nH]c2c1	-1.5	-6.8	x	0.0	11.9	4.0
CC(C)CCN1CCN=C1Nc1ccccc1	-7.9	-13.0	3.7	-5.8	-14.4	15.2
CN(C)c1cccc(C(=O)NCc2ccccc2Cl)c1	-1.3	20.5	10.6	4.2	12.1	18.8
CSC(=NC#N)N1CCN(c2ccccc2)CC1	1.7	10.5	76.2*	-0.4	-5.0	-3.2
CCC(=O)Nc1ccc2nc(C)n(CC(=O)Nc3ccccc3)c(=O)c2c1	10.7	7.6	-14.8	-15.5	-26.7	12.0
